Source: ChEMBL document CHEMBL1153071, “Synthesis, biological evaluation, and SAR study of novel pyrazole analogues as inhibitors of Mycobacterium tuberculosis: part 2. Synthesis of rigid pyrazolones” (Bioorg Med Chem, 2009)
Converted amounts (≈) assume the structure as drawn.

Tested on: Mycobacterium tuberculosis
Assay: Antimycobacterial activity against Mycobacterium tuberculosis H37Rv ATCC 27294 after 21 to 28 days by twofold agar dilution method
Type: functional
Conditions: not given
How it was run: (§1)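 Strain H37Rv ATCC 27294, kept on Löwenstein-Jensen slants and grown for inoculum in 7H9 broth with 10% ADC. Twofold agar dilution on Middlebrook 7H11 with 10% OADC, compound 0.0312–64 μg/mL. Each well received 10 μL of 1.5×10^5 cfu/mL (final 1.5×10^3 per well). Incubated 21–28 days. MIC (μg/mL) is the lowest concentration completely inhibiting visible growth.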

Point of comparison: `CC1=NN(c2ccccc2)C(=O)/C1=C(/c1ccc(Cl)cc1)N1CCSCC1`, MIC 8 µg/mL (≈ 20.1 µM). Against it:
- CC1=NN(c2ccc(Cl)cc2)C(=O)/C1=C\N1CCN(c2ccccc2)CC1 — 8-fold higher, 64 µg/mL (≈ 168 µM)
- CC1=NN(c2ccc(Cl)cc2)C(=O)/C1=C(/c1ccc(Cl)cc1)N1CCCCC1 — higher, > 64 µg/mL
- CC1=NN(c2ccc(Cl)cc2)C(=O)/C1=C(/c1ccc(Cl)cc1)N1CCSCC1 — the same, 8 µg/mL (≈ 18.5 µM)
- CC1=NN(c2ccc(Cl)cc2)C(=O)/C1=C(/c1ccc(Cl)cc1)N1CCC(C)CC1 — 8-fold higher, 64 µg/mL (≈ 149 µM)
- CC1=NN(c2ccc(Cl)cc2)C(=O)/C1=C(/c1ccc(Cl)cc1)N1CCN(C)CC1 — 2-fold lower, 4 µg/mL (≈ 9.32 µM)
- CC1=NN(c2ccc(Cl)cc2)C(=O)/C1=C\N1CCOCC1 — 8-fold higher, 64 µg/mL (≈ 209 µM)
- CC(=O)N1CCN(/C=C2\C(=O)N(c3ccc(Cl)cc3)N=C2C)CC1 — 8-fold higher, 64 µg/mL (≈ 185 µM)
- CC1=NN(c2ccc(Cl)cc2)C(=O)/C1=C\N1CCN(C)CC1 — 8-fold higher, 64 µg/mL (≈ 201 µM)
- CC1=NN(c2ccccc2)C(=O)/C1=C(/c1ccc(Cl)cc1)N1CCOCC1 — 2-fold higher, 16 µg/mL (≈ 41.9 µM)
- CC1=NN(c2ccc(Cl)cc2)C(=O)/C1=C(/c1ccc(Cl)cc1)N(C)C — 2-fold higher, 16 µg/mL (≈ 42.7 µM)
- CC1=NN(c2ccc(Cl)cc2)C(=O)/C1=C\Nc1ccccc1 — 8-fold higher, 64 µg/mL (≈ 205 µM)
- CC1=NN(c2ccc(Cl)cc2)C(=O)/C1=C\N(C)C — higher, > 64 µg/mL
- CC1=NN(c2ccc(Cl)cc2)C(=O)/C1=C\N1CCN(CCO)CC1 — 8-fold higher, 64 µg/mL (≈ 183 µM)
- CC1=NN(c2ccc(Cl)cc2)C(=O)/C1=C(/c1ccc(Cl)cc1)N1CCOCC1 — 2-fold lower, 4 µg/mL (≈ 9.61 µM)
- CC1=NN(c2ccccc2)C(=O)/C1=C(/c1ccc(Cl)cc1)N1CCN(C)CC1 — the same, 8 µg/mL (≈ 20.3 µM)
- CCCN(C)/C(=C1\C(=O)N(c2ccc(Cl)cc2)N=C1C)c1ccc(Cl)cc1 — 8-fold higher, 64 µg/mL (≈ 159 µM)
- CC1=NN(c2ccccc2)C(=O)/C1=C(/c1ccc(Cl)cc1)N(C)C — 4-fold higher, 32 µg/mL (≈ 94.2 µM)

Tested on: not listed separately
Assay: Cytotoxicity against african green monkey Vero cells
Type: cell-based
Conditions: chlorocebus sabaeus

Point of comparison: `CC1=NN(c2ccccc2)C(=O)/C1=C(/c1ccc(Cl)cc1)N1CCN(C)CC1`, CC50 5.58 µg/mL (≈ 14.1 µM). Against it:
- CC1=NN(c2ccc(Cl)cc2)C(=O)/C1=C(/c1ccc(Cl)cc1)N1CCSCC1 — within 1.5-fold, 4.86 µg/mL (≈ 11.2 µM)
- CC1=NN(c2ccc(Cl)cc2)C(=O)/C1=C(/c1ccc(Cl)cc1)N1CCN(C)CC1 — within 1.5-fold, 5.49 µg/mL (≈ 12.8 µM)
- CC1=NN(c2ccccc2)C(=O)/C1=C(/c1ccc(Cl)cc1)N1CCSCC1 — within 1.5-fold, 5.71 µg/mL (≈ 14.3 µM)

Tested on: Mycobacterium tuberculosis
Assay: Antimycobacterial activity against Mycobacterium tuberculosis
Type: functional
Conditions: not given
How it was run: as §1

Point of comparison: `Cc1[nH]n(-c2ccc(Br)cc2)c(=O)c1C(=O)c1ccc(Cl)cc1`, MIC 4 µg/mL (≈ 10.2 µM). Against it:
- Cc1nn(-c2ccccc2)c(O)c1C(=O)c1ccc(Cl)cc1 — the same, 4 µg/mL (≈ 12.8 µM)
- Cc1[nH]n(-c2ccc(Cl)cc2)c(=O)c1C(=O)c1ccc(Cl)cc1 — the same, 4 µg/mL (≈ 11.5 µM)
- Cc1[nH]n(-c2ccc(F)cc2)c(=O)c1C(=O)c1ccc(Cl)cc1 — the same, 4 µg/mL (≈ 12.1 µM)
